ChEMBL document CHEMBL1126975 (J Med Chem, 1993)

Key:
[1] = biological target: T1, Amine oxidase [flavin-containing] A (Rattus norvegicus, UniProt P21396); test: In Vitro evaluation for the inhibitory activity on rat brain by MAO-A at 100 uM; No Inhibition
T1 sequence (P21396 whole entry): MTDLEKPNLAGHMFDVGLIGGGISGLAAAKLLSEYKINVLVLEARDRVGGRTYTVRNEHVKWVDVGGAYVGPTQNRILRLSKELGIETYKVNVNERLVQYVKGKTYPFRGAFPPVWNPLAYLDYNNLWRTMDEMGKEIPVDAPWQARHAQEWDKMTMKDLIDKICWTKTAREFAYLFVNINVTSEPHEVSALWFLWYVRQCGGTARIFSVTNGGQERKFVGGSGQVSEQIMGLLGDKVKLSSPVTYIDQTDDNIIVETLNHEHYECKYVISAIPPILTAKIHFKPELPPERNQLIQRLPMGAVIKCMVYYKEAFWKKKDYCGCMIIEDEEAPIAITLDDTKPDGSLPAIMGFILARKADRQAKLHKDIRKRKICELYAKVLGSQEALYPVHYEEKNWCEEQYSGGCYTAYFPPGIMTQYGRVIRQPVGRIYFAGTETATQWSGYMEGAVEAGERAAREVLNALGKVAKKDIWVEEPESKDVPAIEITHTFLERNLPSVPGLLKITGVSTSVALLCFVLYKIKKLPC
Procedure, shortened: (§1)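 Male Sprague-Dawley rat brain crude mitochondrial fraction, 0.195 mg protein/mL. Radiochemical assay at 37 °C, pH 7.4: MAO A with 10 μM [14C]5-HT, MAO B with 5 μM [14C]PEA. Drug preincubated 20 min with enzyme. […] Three experiments in duplicate.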

[2] = biological target: T2, Amine oxidase [flavin-containing] B (Rattus norvegicus, UniProt P19643); test: In vitro inhibitory activity on rat brain MAO-B.
T2 sequence (P19643 whole entry): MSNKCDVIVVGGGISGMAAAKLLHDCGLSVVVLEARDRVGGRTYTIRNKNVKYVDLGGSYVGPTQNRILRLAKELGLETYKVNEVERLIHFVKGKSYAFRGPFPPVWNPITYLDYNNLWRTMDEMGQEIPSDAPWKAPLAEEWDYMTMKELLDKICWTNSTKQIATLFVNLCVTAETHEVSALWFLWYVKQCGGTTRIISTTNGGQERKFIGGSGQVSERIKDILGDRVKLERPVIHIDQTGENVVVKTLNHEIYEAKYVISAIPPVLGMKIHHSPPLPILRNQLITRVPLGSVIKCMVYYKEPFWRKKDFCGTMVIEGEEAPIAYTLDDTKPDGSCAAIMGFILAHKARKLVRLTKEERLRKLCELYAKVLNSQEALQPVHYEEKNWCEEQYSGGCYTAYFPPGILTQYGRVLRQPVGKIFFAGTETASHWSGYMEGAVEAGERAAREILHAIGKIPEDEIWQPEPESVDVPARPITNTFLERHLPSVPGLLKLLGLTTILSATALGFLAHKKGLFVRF
Procedure, shortened: (§2)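 Radiochemical assay at 37 °C, pH 7.4: MAO A with 10 μM [14C]5-HT, MAO B with 5 μM [14C]PEA. Drug preincubated 20 min with enzyme. Three experiments in duplicate.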

[3] = biological target: T2, Amine oxidase [flavin-containing] B; test: Compound was evaluated for the time-dependence inhibition of MAO-B at 20 minutes pre-incubation periods
Procedure, shortened: (§3)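 Male Sprague-Dawley rat brain crude mitochondrial fraction, MAO B. Drug preincubated with enzyme at 37 °C for 0, 20, 30 or 60 min, then radiochemical assay with 5 μM [14C]PEA at pH 7.4. IC50 read graphically from 9–12 concentrations; three experiments in duplicate.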

[4] = biological target: T1, Amine oxidase [flavin-containing] A; test: In vitro inhibitory activity on rat brain by monoamine oxidase A (MAO-A); procedure, shortened: as §2
[5] = biological target: T2, Amine oxidase [flavin-containing] B; test: Compound was evaluated for the time-dependence inhibition of MAO-B at 60 minutes preincubation periods; procedure, shortened: as §3
[6] = biological target: T2, Amine oxidase [flavin-containing] B; test: Ex-Vivo Time course of evaluation for the percentage inhibition of MAO-B for 1 hr at single dose 5 mg/kg through oral gavage; assay type: organism-based; parameters: dose 5 mg/kg, route oral
Procedure, shortened: (§4)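 Fasted male Sprague-Dawley rats (150 g) dosed orally by gavage, drug suspended in Tween 80 plus 0.5% methylcellulose; vehicle controls. The 100 mg/kg arm was dosed daily for 9 days. Four rats per time point; brains frozen and homogenized in 0.1 M phosphate pH 7.4. Assayed at 37 °C with 8 μM [14C]PEA for 1 min; toluene/ethyl acetate extraction. Percent inhibition vs control, mean ± SEM.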

[7] = biological target: T2, Amine oxidase [flavin-containing] B; test: Ex-Vivo Time course of evaluation for the percentage inhibition of MAO-B for 0.5 hr at single dose 5 mg/kg through oral gavage; assay type: organism-based; parameters: dose 5 mg/kg, route oral; procedure, shortened: as §4
[8] = biological target: T2, Amine oxidase [flavin-containing] B; test: Compound was evaluated for the time-dependence inhibition of MAO-B at 0 minute pre-incubation periods; procedure, shortened: as §3
[9] = biological target: T2, Amine oxidase [flavin-containing] B; test: Ex-Vivo Time course of evaluation for the percentage inhibition of MAO-B for 4 hr at single dose 5 mg/kg through oral gavage; assay type: organism-based; parameters: dose 5 mg/kg, route oral; procedure, shortened: as §4
[10] = biological target: T1, Amine oxidase [flavin-containing] A; test: Compound was evaluated for the time-dependence inhibition of MAO-A at 60 minutes of preincubated period. values are same with or without pre-incubation
[11] = biological target: T2, Amine oxidase [flavin-containing] B; test: Compound was evaluated for the time-dependence inhibition of MAO-B at 30 minutes pre-incubation periods; procedure, shortened: as §3
[12] = biological target: T2, Amine oxidase [flavin-containing] B; test: Ex-Vivo percentage inhibition of MAO-B after 24 hr single 5 mg/kg dose by oral gavage; assay type: organism-based; parameters: dose 5 mg/kg, route oral
Procedure, shortened: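 Ex vivo oral gavage in fasted male Sprague-Dawley rats (Tween 80 / 0.5% methylcellulose), four rats per group. Brain homogenate taken 24 h after dosing. MAO B assayed with 8 μM [14C]PEA, 1 min at 37 °C; percent inhibition vs vehicle control.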

[13] = Selectivity for B form was estimated by the ratio of IC50 (MAO A) at 60 min to that of (MAO B)
[14] = biological target: T2, Amine oxidase [flavin-containing] B; test: Ex-Vivo Time course of evaluation for the percentage inhibition of MAO-B for 48 hr at single dose 5 mg/kg through oral gavage; assay type: organism-based; parameters: dose 5 mg/kg, route oral; procedure, shortened: as §4
[15] = biological target: T2, Amine oxidase [flavin-containing] B; test: Ex-Vivo Time course of evaluation for the percentage inhibition of MAO-B for 4 hr at single dose 5 mg/kg through oral gavage [p<0.05 (Bonferroni''s test)]; assay type: organism-based; parameters: dose 5 mg/kg, route oral; procedure, shortened: as §4
[16] = biological target: T2, Amine oxidase [flavin-containing] B; test: Ex-Vivo Time course of evaluation for the percentage inhibition of MAO-B for 1 hr at single dose 5 mg/kg through oral gavage (p<0.001); assay type: organism-based; parameters: dose 5 mg/kg, route oral; procedure, shortened: as §4
[17] = biological target: T2, Amine oxidase [flavin-containing] B; test: Compound was evaluated for the reversibility test for the percentage inhibition of MAO B at 6.25 nM after the test at 12.5 nM
Procedure, shortened: (§5)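 Rat brain crude mitochondrial fraction (1.94 mg protein/mL) preincubated 1 h at 37 °C with or without inhibitor at 6.25 or 12.5 nM. Then diluted 200-fold in 100 mM phosphate pH 7.4 with 100 μM PEA, held 4 h at 37 °C, pelleted, and washed 1 h in buffer without PEA. Assayed under standard conditions (PEA 1 min); percent inhibition vs control.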

[18] = biological target: T2, Amine oxidase [flavin-containing] B; test: Compound was evaluated for the reversibility test for the percentage inhibition of MAO B at 6.25 nM before the test at 12.5 nM
[19] = biological target: T2, Amine oxidase [flavin-containing] B; test: Ex-Vivo Time course of evaluation for the percentage inhibition of MAO-B for 24 hr at once-daily dose for 9 days 100 mg/kg through oral gavage (p<0.001)
[20] = biological target: T2, Amine oxidase [flavin-containing] B; test: Ex-Vivo Time course of evaluation for the percentage inhibition of MAO-B for 1 hr at single dose 100 mg/kg through oral gavage (p<0.001); assay type: organism-based; parameters: dose 100 mg/kg, route oral
[21] = biological target: T2, Amine oxidase [flavin-containing] B; test: Ex-Vivo Time course of evaluation for the percentage inhibition of MAO-B for 4 hr at single dose 1 mg/kg through oral gavage (p<0.001); assay type: organism-based; parameters: dose 1 mg/kg, route oral; procedure, shortened: as §4
[22] = biological target: T2, Amine oxidase [flavin-containing] B; test: Compound was evaluated for the reversibility test for the percentage inhibition of MAO B at 6.25 nM after the test; procedure, shortened: as §5
[23] = biological target: T2, Amine oxidase [flavin-containing] B; test: Ex-Vivo Time course of evaluation for the percentage inhibition of MAO-B for 24 hr at single dose 1 mg/kg through oral gavage (not significant Wilcoxom''s test); assay type: organism-based; parameters: dose 1 mg/kg, route oral; procedure, shortened: as §4
[24] = biological target: T2, Amine oxidase [flavin-containing] B; test: Ex-Vivo Time course of evaluation for the percentage inhibition of MAO-B for 1 hr at single dose 1 mg/kg through oral gavage (p<0.001); assay type: organism-based; parameters: dose 1 mg/kg, route oral; procedure, shortened: as §4
[25] = biological target: T2, Amine oxidase [flavin-containing] B; test: Ex-Vivo Time course of evaluation for the percentage inhibition of MAO-B for 24 hr at single dose 100 mg/kg through oral gavage; assay type: organism-based; parameters: dose 100 mg/kg, route oral
[26] = biological target: T2, Amine oxidase [flavin-containing] B; test: Compound was evaluated for the reversibility test for the percentage inhibition of MAO B at 6.25 nM before the test
[27] = biological target: T2, Amine oxidase [flavin-containing] B; test: Ex-Vivo Time course of evaluation for the percentage inhibition of MAO-B for 1 hr at single dose 1500 mg/kg through oral gavage (p<0.001); assay type: organism-based; parameters: dose 1500 mg/kg, route oral; procedure, shortened: as §4
[28] = biological target: T1, Amine oxidase [flavin-containing] A; test: In Vitro evaluation for the inhibitory activity on rat brain by MAO-A; procedure, shortened: as §1
[29] = biological target: T2, Amine oxidase [flavin-containing] B; test: Ex-Vivo Time course of evaluation for the percentage inhibition of MAO-B for 4 hr at single dose 5 mg/kg through oral gavage (p<0.001); assay type: organism-based; parameters: dose 5 mg/kg, route oral; procedure, shortened: as §4
[30] = biological target: T2, Amine oxidase [flavin-containing] B; test: Ex-Vivo Time course of evaluation for the percentage inhibition of MAO-B for 24 hr at single dose 1500 mg/kg through oral gavage; assay type: organism-based; parameters: dose 1500 mg/kg, route oral
[31] = biological target: T2, Amine oxidase [flavin-containing] B; test: Ex-Vivo Time course of evaluation for the percentage inhibition of MAO-B for 24 hr at single dose 1500 mg/kg through oral gavage (p<0.001); assay type: organism-based; parameters: dose 1500 mg/kg, route oral; procedure, shortened: as §4
[32] = biological target: T2, Amine oxidase [flavin-containing] B; test: Ex-Vivo Time course of evaluation for the percentage inhibition of MAO-B for 0.5 hr at single dose 5 mg/kg through oral gavage (p<0.001); assay type: organism-based; parameters: dose 5 mg/kg, route oral; procedure, shortened: as §4
[33] = biological target: T2, Amine oxidase [flavin-containing] B; test: Ex-Vivo Time course of evaluation for the percentage inhibition of MAO-B for 0.5 hr at single dose 1 mg/kg through oral gavage [p<0.01 (Bonferroni's test)]; assay type: organism-based; parameters: dose 1 mg/kg, route oral; procedure, shortened: as §4

| SMILES | IC50 [1] | IC50 [2] | IC50 [3] | IC50 [4] | IC50 [5] | inhibition at 5 mg/kg [7] | IC50 [8] | IC50 [10] | IC50 [11] | inhibition at 5 mg/kg [12] | Selectivity [13] | inhibition at 5 mg/kg [16] | further results |
| --- | --- | --- | --- | --- | --- | --- | --- | --- | --- | --- | --- | --- | --- |
| N#CCCCCn1nc(-c2ccc(OCc3ccccc3)cc2)oc1=O | Not Active | 0.49 µM |  |  |  |  |  |  |  |  |  |  |  |
| O=c1oc(-c2ccc(OCc3ccccc3)cc2)nn1CCO |  | 0.0037 µM | 0.0046 µM | 140 µM | 0.0046 µM | 65% | 0.033 µM | 140 µM | 0.0044 µM | 8% | 30400 |  | inhibition at 5 mg/kg [6]: 82%; inhibition at 5 mg/kg [9]: 70% |
| N#CCCn1nc(-c2ccc(OCc3cccc(Cl)c3)cc2)oc1=O |  | 0.012 µM |  | 7.4 µM |  | 1% |  |  |  | -7% |  | 36% | inhibition at 5 mg/kg [14]: 4%; inhibition at 5 mg/kg [15]: 29% |
| N#CCn1nc(-c2ccc(OCc3ccccc3)cc2)oc1=O | Not Active | 0.06 µM |  |  |  |  |  |  |  |  |  |  |  |
| C#CCN(C)[C@H](C)Cc1ccccc1 [SELEGILINE] |  |  |  |  |  |  |  |  |  |  |  |  | inhibition at 0.00625 µM [17]: 21%; inhibition at 0.00625 µM [18]: 21% |
| N#CCCn1nc(-c2ccc(OCc3ccccc3)cc2)oc1=O |  | 0.0022 µM | 0.0027 µM |  | 0.0014 µM |  | 0.025 µM | > 100 µM | 0.0022 µM | 18% | > 71400 | 87% | inhibition at 100 mg/kg [19]: 73%; inhibition at 100 mg/kg [20]: 90%; inhibition at 1 mg/kg [21]: 75%; inhibition at 0.00625 µM [22]: 102%; inhibition at 1 mg/kg [23]: 18%; inhibition at 1 mg/kg [24]: 86%; inhibition at 100 mg/kg [25]: 3%; inhibition at 0.00625 µM [26]: 35%; inhibition at 1500 mg/kg [27]: 91%; Inhibition [28]: 10%; inhibition at 5 mg/kg [29]: 83%; inhibition at 1500 mg/kg [30]: 2%; inhibition at 1500 mg/kg [31]: 74%; inhibition at 5 mg/kg [32]: 69%; inhibition at 1 mg/kg [33]: 34% |
